Test results: ChEMBL document CHEMBL3124903, “Synthesis, docking and evaluation of antioxidant and antimicrobial activities of novel 1,2,4-triazolo[3,4-b][1,3,4]thiadiazol-6-yl)selenopheno[2,3-d]pyrimidines” (Eur J Med Chem, 2014)
In brackets after ≈: the same amount, converted by molar mass.

Key:
Assay type in all cases: functional
[1] = test system: Klebsiella pneumoniae; experiment: Antibacterial activity against Klebsiella pneumoniae assessed as growth inhibition by microdilution broth susceptibility assay
[2] = test system: Escherichia coli; experiment: Antibacterial activity against Escherichia coli assessed as growth inhibition by microdilution broth susceptibility assay
[3] = Antioxidant activity assessed as NO radical scavenging activity after 150 mins by griess reagent method
[4] = test system: Bacillus subtilis; experiment: Antibacterial activity against Bacillus subtilis assessed as growth inhibition by microdilution broth susceptibility assay
[5] = test system: Aspergillus flavus; experiment: Antifungal activity against Aspergillus flavus assessed as growth inhibition by NCCLS broth dilution assay
[6] = test system: Candida albicans; experiment: Antifungal activity against Candida albicans assessed as growth inhibition by NCCLS broth dilution assay
Outline: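 Yeast susceptibility is tested by the NCCLS reference broth dilution method. MIC is read as the endpoint, and a DMSO vehicle control is included.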

[7] = Antioxidant activity assessed as H2O2 radical scavenging activity
[8] = test system: Radical scavenging activity; experiment: Antioxidant activity assessed as DPPH radical scavenging activity after 30 mins by spectrophotometric assay
Outline: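 The compound is mixed with methanolic DPPH and incubated for 30 min at room temperature. Absorbance is read against a blank at 517 nm. Percent scavenging is taken from absorbance of a control with all reagents except the compound versus the sample. Runs are in triplicate, and IC50 is reported.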

[9] = test system: Staphylococcus aureus; experiment: Antibacterial activity against Staphylococcus aureus assessed as growth inhibition by microdilution broth susceptibility assay

SMILES	MIC [1] [µg/mL]	MIC [2] [µg/mL]	IC50 [3] [µg/mL]	MIC [4] [µg/mL]	MIC [5] [µg/mL]	MIC [6] [µg/mL]	IC50 [7] [µg/mL]	IC50 [8] [µg/mL]	MIC [9] [µg/mL]
Cc1ccc(-c2nnc3sc(-c4[se]c5ncnc(Nc6ccc(Cl)cc6)c5c4C)nn23)cc1	25	50	21.64 (≈ 40.3 µM)	50	50 (≈ 93.1 µM)	> 100	19.14 (≈ 35.6 µM)	13.31 (≈ 24.8 µM)	25
COc1ccc(-c2nnc3sc(-c4[se]c5ncnc(Nc6ccc(Cl)cc6)c5c4C)nn23)cc1	25	12.5	19.82 (≈ 35.8 µM)	25	6.25 (≈ 11.3 µM)	6.25 (≈ 11.3 µM)	21.09 (≈ 38.1 µM)	12.75 (≈ 23.1 µM)	12.5
OC(Cn1cncn1)(Cn1cncn1)c1ccc(F)cc1F [FLUCONAZOLE]					3.12 (≈ 10.2 µM)	3.12 (≈ 10.2 µM)			
O=C(O)c1cn(C2CC2)c2cc(N3CCNCC3)c(F)cc2c1=O [CIPROFLOXACIN]	6.25			6.25					
Cc1c(-c2nn3c(-c4ccc([N+](=O)[O-])cc4)nnc3s2)[se]c2ncnc(Nc3ccc(Cl)cc3)c12	> 100	> 100	46.92 (≈ 82.6 µM)	> 100	> 100	> 100	48.31 (≈ 85.1 µM)	33.28 (≈ 58.6 µM)	> 100
Cc1c(-c2nn3c(-c4ccc(O)cc4)nnc3s2)[se]c2ncnc(Nc3ccc(Cl)cc3)c12	6.25	6.25	13.72 (≈ 25.5 µM)	3.12	3.12 (≈ 5.79 µM)	1.56 (≈ 2.89 µM)	15.38 (≈ 28.5 µM)	11.02 (≈ 20.4 µM)	6.25
Cc1ccc(-c2nnc3sc(-c4[se]c5ncnc(Nc6ccc(F)c(Cl)c6)c5c4C)nn23)cc1	12.5	12.5	16.52 (≈ 29.8 µM)	12.5	12.5 (≈ 22.5 µM)	25 (≈ 45.1 µM)	18.36 (≈ 33.1 µM)	12.86 (≈ 23.2 µM)	6.25
Cc1cc(C(C)(C)C)c(O)c(C(C)(C)C)c1 [BUTYLATED HYDROXYTOLUENE]			19.06 (≈ 86.5 µM)				17.82 (≈ 80.9 µM)	16.53 (≈ 75 µM)	
COc1ccc(-c2nnc3sc(-c4[se]c5ncnc(Nc6ccc(F)c(Cl)c6)c5c4C)nn23)cc1	6.25	6.25	12.74 (≈ 22.3 µM)	3.12	3.12 (≈ 5.47 µM)	3.12 (≈ 5.47 µM)	17.08 (≈ 29.9 µM)	10.41 (≈ 18.2 µM)	6.25
Cc1c(-c2nn3c(-c4ccc([N+](=O)[O-])cc4)nnc3s2)[se]c2ncnc(Nc3ccc(F)c(Cl)c3)c12	50	50	30.17 (≈ 51.5 µM)	100	> 100	> 100	36.42 (≈ 62.2 µM)	26.94 (≈ 46 µM)	100
Cc1c(-c2nn3c(-c4ccc(O)cc4)nnc3s2)[se]c2ncnc(Nc3ccc(F)c(Cl)c3)c12	3.12	3.12	8.2 (≈ 14.7 µM)	3.12	1.56 (≈ 2.8 µM)	1.56 (≈ 2.8 µM)	12.54 (≈ 22.5 µM)	9.46 (≈ 17 µM)	3.12
Cc1c(-c2nn3c(-c4ccccc4)nnc3s2)[se]c2ncnc(Nc3ccc(F)c(Cl)c3)c12	100	100	20.27 (≈ 37.5 µM)	50	50 (≈ 92.4 µM)	25 (≈ 46.2 µM)	22.92 (≈ 42.4 µM)	13.24 (≈ 24.5 µM)	50
Cc1c(-c2nn3c(-c4ccccc4)nnc3s2)[se]c2ncnc(Nc3ccc(Cl)cc3)c12	> 100	> 100	18.41 (≈ 35.2 µM)	> 100	50 (≈ 95.6 µM)	> 100	17.03 (≈ 32.6 µM)	14.82 (≈ 28.3 µM)	50
O=C1O[C@H]([C@@H](O)CO)C(O)=C1O [ASCORBIC ACID]			14.62 (≈ 83 µM)				15.24 (≈ 86.5 µM)	12.27 (≈ 69.7 µM)	
